Experimental data reported in ChEMBL document CHEMBL1208737, “Synthesis and in vitro evaluation of N-alkyl-3-hydroxy-3-(2-imino-3-methyl-5-oxoimidazolidin-4-yl)indolin-2-one analogs as potential anticancer agents” (2010).

Key:
Assay type in all cases: functional
RXF 393 = experiment: Growth inhibition of human RXF393 cells by sulforhodamine B assay
Summary of the method: (§1)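 Five-dose response testing across a 57-line human tumour panel (leukemia, non-small cell lung, colon, CNS, melanoma, ovarian, renal, prostate, breast), done after a single-dose primary screen run per the NCI method. Effect plotted against log10 molar drug concentration for each cell line. GI50 is the concentration giving a 50% reduction in net protein increase versus control cells.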

COLO 205 = experiment: Growth inhibition of human COLO205 cells by sulforhodamine B assay; summary of the method: as §1
SF-295 = experiment: Growth inhibition of human SF295 cells by sulforhodamine B assay; summary of the method: as §1
HCT-15 = experiment: Growth inhibition of human HCT15 cells by sulforhodamine B assay; summary of the method: as §1
SK-MEL-2 = experiment: Growth inhibition of human SK-MEL-2 cells by sulforhodamine B assay; summary of the method: as §1
NCI-H522 = experiment: Growth inhibition of human NCI-H522 cells by sulforhodamine B assay; summary of the method: as §1
SNB-75 = experiment: Growth inhibition of human SNB75 cells by sulforhodamine B assay; summary of the method: as §1
NCI-H226 = experiment: Growth inhibition of human NCI-H226 cells by sulforhodamine B assay; summary of the method: as §1
TK-10 = experiment: Growth inhibition of human TK10 cells by sulforhodamine B assay
Summary of the method: (§2)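 Part of a 57-line human tumour cell panel run at five doses. Growth effect was plotted against log10 molar drug concentration for each cell line. GI50 is the concentration giving a 50% reduction in net protein increase relative to untreated control cells, read from the dose-response curve.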

OVCAR-3 = experiment: Growth inhibition of human OVCAR-3 cells by sulforhodamine B assay; summary of the method: as §1
KM12 = experiment: Growth inhibition of human KM12 cells by sulforhodamine B assay; summary of the method: as §1
PC-3 = experiment: Growth inhibition of human PC3 cells by sulforhodamine B assay; summary of the method: as §1
NCI-H23 = experiment: Growth inhibition of human NCI-H23 cells by sulforhodamine B assay; summary of the method: as §1
HL-60(TB) = experiment: Growth inhibition of human HL-60(TB) cells by sulforhodamine B assay; summary of the method: as §1
Malme-3M = experiment: Growth inhibition of human MALME-3M cells by sulforhodamine B assay; summary of the method: as §1
NCI-H460 = experiment: Growth inhibition of human NCI-H460 cells by sulforhodamine B assay; summary of the method: as §1
HCT-116 = experiment: Growth inhibition of human HCT116 cells by sulforhodamine B assay; summary of the method: as §1
UACC-257 = experiment: Growth inhibition of human UACC257 cells by sulforhodamine B assay; summary of the method: as §2
HOP-62 = experiment: Growth inhibition of human HOP62 cells by sulforhodamine B assay; summary of the method: as §1
MDA-MB-435 = experiment: Growth inhibition of human MDA-MB-435 cells by sulforhodamine B assay; summary of the method: as §1
CAKI-1 = experiment: Growth inhibition of human Caki1 cells by sulforhodamine B assay; summary of the method: as §1
NCI-H322M = experiment: Growth inhibition of human NCI-H322M cells by sulforhodamine B assay; summary of the method: as §1
[1] = Growth inhibition of human […] cells by sulforhodamine B assay; summary of the method: as §1
SW-620 = experiment: Growth inhibition of human SW620 cells by sulforhodamine B assay; summary of the method: as §1
SK-MEL-28 = experiment: Growth inhibition of human SK-MEL-28 cells by sulforhodamine B assay; summary of the method: as §1
A498 = experiment: Growth inhibition of human A498 cells by sulforhodamine B assay; summary of the method: as §1
HT-29 = experiment: Growth inhibition of human HT-29 cells by sulforhodamine B assay; summary of the method: as §1
T47D = experiment: Growth inhibition of human T47D cells by sulforhodamine B assay; summary of the method: as §2
SF-268 = experiment: Growth inhibition of human SF268 cells by sulforhodamine B assay; summary of the method: as §1
LOX IMVI = experiment: Growth inhibition of human LOXIMVI cells by sulforhodamine B assay
Summary of the method: (§3)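 Five-dose response testing across the 57-line human tumour panel. Growth effect was plotted against log10 drug concentration for each cell line. GI50 is the molar concentration giving a 50% reduction in net protein increase relative to untreated control cells. TGI (total growth inhibition) and LC50 (concentration lethal to 50% of cells) were read from the same curves.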

DU-145 = experiment: Growth inhibition of human DU145 cells by sulforhodamine B assay; summary of the method: as §1
NCI/ADR-RES = experiment: Growth inhibition of human NCI/ADR-RES cells by sulforhodamine B assay; summary of the method: as §1
SF-539 = experiment: Growth inhibition of human SF539 cells by sulforhodamine B assay; summary of the method: as §1
K562 = experiment: Growth inhibition of human K562 cells by sulforhodamine B assay; summary of the method: as §1
A549 = experiment: Growth inhibition of human A549 cells by sulforhodamine B assay; summary of the method: as §3
EKVX = experiment: Growth inhibition of human EKVX cells by sulforhodamine B assay; summary of the method: as §1
CCRF-CEM = experiment: Growth inhibition of human CCRF-CEM cells by sulforhodamine B assay; summary of the method: as §1
MCF7 = experiment: Growth inhibition of human MCF7 cells by sulforhodamine B assay; summary of the method: as §1
SN12C = experiment: Growth inhibition of human SN12C cells by sulforhodamine B assay; summary of the method: as §1
IGROV-1 = experiment: Growth inhibition of human IGROV1 cells by sulforhodamine B assay; summary of the method: as §1
UO-31 = experiment: Growth inhibition of human UO31 cells by sulforhodamine B assay; summary of the method: as §2
OVCAR-8 = experiment: Growth inhibition of human OVCAR8 cells by sulforhodamine B assay; summary of the method: as §1
SK-OV-3 = experiment: Growth inhibition of human SKOV3 cells by sulforhodamine B assay; summary of the method: as §1
UACC-62 = experiment: Growth inhibition of human UACC62 cells by sulforhodamine B assay; summary of the method: as §2
OVCAR-4 = experiment: Growth inhibition of human OVCAR4 cells by sulforhodamine B assay; summary of the method: as §1
HCC 2998 = experiment: Growth inhibition of human HCC2998 cells by sulforhodamine B assay; summary of the method: as §1
SNB-19 = experiment: Growth inhibition of human SNB19 cells by sulforhodamine B assay; summary of the method: as §1
SK-MEL-5 = experiment: Growth inhibition of human SK-MEL-5 cells by sulforhodamine B assay; summary of the method: as §1
M14 = experiment: Growth inhibition of human M14 cells by sulforhodamine B assay; summary of the method: as §1
MDA-MB-231 = experiment: Growth inhibition of human MDA-MB-231 cells by sulforhodamine B assay; summary of the method: as §1
786-0 = experiment: Growth inhibition of human 786-0 cells by sulforhodamine B assay; summary of the method: as §1
MDA-MB-468 = experiment: Growth inhibition of human MDA-MB-468 cells by sulforhodamine B assay; summary of the method: as §1
ACHN = experiment: Growth inhibition of human ACHN cells by sulforhodamine B assay; summary of the method: as §1
OVCAR-5 = experiment: Growth inhibition of human OVCAR5 cells by sulforhodamine B assay; summary of the method: as §1
BT-549 = experiment: Growth inhibition of human BT549 cells by sulforhodamine B assay; summary of the method: as §1
MOLT-4 = experiment: Growth inhibition of human MOLT4 cells by sulforhodamine B assay; summary of the method: as §1
[2] = Growth inhibition of human Hs 578T cells by sulforhodamine B assay; summary of the method: as §1
[3] = read-out: LC50 (the source's name)

COc1ccc(CN2C(=O)C(O)(C3C(=O)NC(=N)N3C)c3cc(Cl)ccc32)cc1 (stereo unspecified)
GI50 (RXF 393): 6.29 µM | CC50 (RXF 393; [3]): > 100 µM | GI50 (COLO 205): 14.3 µM | CC50 (COLO 205; [3]): > 100 µM | GI50 (SF-295): 3.71 µM | CC50 (SF-295; [3]): > 100 µM | GI50 (HCT-15): 12.6 µM | LC50 (concentration killing 50% of starting cells) (HCT-15): > 100 µM | GI50 (SK-MEL-2): 10.4 µM | CC50 (SK-MEL-2; [3]): 96 µM | GI50 (NCI-H522): 1.86 µM | LC50 (concentration killing 50% of cells) (NCI-H522): 20.5 µM | GI50 (SNB-75): 3.39 µM | CC50 (SNB-75; [3]): > 100 µM | GI50 (NCI-H226): 26.8 µM | CC50 (NCI-H226; [3]): > 100 µM | GI50 (TK-10): 4.11 µM | CC50 (TK-10; [3]): > 100 µM | GI50 (OVCAR-3): 2.08 µM | CC50 (OVCAR-3; [3]): 11.5 µM | GI50 (KM12): 2.05 µM | CC50 (KM12; [3]): 30 µM | GI50 (PC-3): 4.27 µM | CC50 (PC-3; [3]): > 100 µM | GI50 (NCI-H23): 4.74 µM | LC50 (NCI-H23): > 100 µM | GI50 (HL-60(TB)): 3.22 µM | LC50 (HL-60(TB)): > 100 µM | GI50 (Malme-3M): 29.6 µM | CC50 (Malme-3M; [3]): > 100 µM | GI50 (NCI-H460): 26.8 µM | LC50 (NCI-H460): > 100 µM | GI50 (HCT-116): 3 µM | LC50 (HCT-116): 34.5 µM | GI50 (UACC-257): 1.43 µM | LC50 (UACC-257): 19.4 µM | GI50 (HOP-62): 5.12 µM | CC50 (HOP-62; [3]): > 100 µM | GI50 (MDA-MB-435): 6.12 µM | CC50 (MDA-MB-435; [3]): 93.1 µM | GI50 (CAKI-1): 1.98 µM | CC50 (CAKI-1; [3]): > 100 µM | GI50 (NCI-H322M): 14.3 µM | CC50 (NCI-H322M; [3]): > 100 µM | GI50 [1]: 2.62 µM | CC50 [1, 3]: > 100 µM | GI50 (SW-620): 2.59 µM | CC50 (SW-620; [3]): 49.6 µM | GI50 (SK-MEL-28): 50.3 µM | CC50 (SK-MEL-28; [3]): > 100 µM | GI50 (A498): 34.5 µM | CC50 (A498; [3]): > 100 µM | GI50 (HT-29): 1.38 µM | LC50 (HT-29): 44.1 µM | GI50 (T47D): 13.5 µM | LC50 (T47D): > 100 µM | GI50 (SF-268): 3.31 µM | CC50 (SF-268; [3]): 64.9 µM | GI50 (LOX IMVI): 0.75 µM | TGI (LOX IMVI): 11.8 µM | CC50 (LOX IMVI; [3]): 60 µM | GI50 (DU-145): 3.76 µM | CC50 (DU-145; [3]): 74.6 µM | GI50 (NCI/ADR-RES): 1.88 µM | CC50 (NCI/ADR-RES; [3]): 36.5 µM | GI50 (SF-539): 3.12 µM | CC50 (SF-539; [3]): 79.1 µM | GI50 (K562): 5.04 µM | CC50 (K562; [3]): > 100 µM | GI50 (A549): 0.19 µM | LC50 (A549): 10.9 µM | TGI (A549): 1.96 µM | GI50 (EKVX): 28.5 µM | LC50 (EKVX): > 100 µM | GI50 (CCRF-CEM): 2.06 µM | CC50 (CCRF-CEM; [3]): > 100 µM | GI50 (MCF7): 3.22 µM | LC50 (concentration killing 50% of starting cells) (MCF7): > 100 µM | GI50 (SN12C): 5.94 µM | CC50 (SN12C; [3]): > 100 µM | GI50 (IGROV-1): 2.59 µM | CC50 (IGROV-1; [3]): > 100 µM | GI50 (UO-31): 4.15 µM | CC50 (UO-31; [3]): > 100 µM | GI50 (OVCAR-8): 1.35 µM | CC50 (OVCAR-8; [3]): 17.2 µM | GI50 (SK-OV-3): 30.1 µM | CC50 (SK-OV-3; [3]): > 100 µM | GI50 (UACC-62): 23.4 µM | CC50 (UACC-62; [3]): > 100 µM | GI50 (OVCAR-4): 5.52 µM | CC50 (OVCAR-4; [3]): > 100 µM | GI50 (HCC 2998): 18.7 µM | LC50 (HCC 2998): 73.9 µM | GI50 (SNB-19): 17.2 µM | CC50 (SNB-19; [3]): > 100 µM | GI50 (SK-MEL-5): 22.6 µM | CC50 (SK-MEL-5; [3]): > 100 µM | GI50 (M14): 3.59 µM | LC50 (M14): 61.4 µM | GI50 (MDA-MB-231): 8.55 µM | CC50 (MDA-MB-231; [3]): > 100 µM | GI50 (786-0): 3.44 µM | CC50 (786-0; [3]): 43 µM | GI50 (MDA-MB-468): 2.29 µM | LC50 (concentration causing 50% net cell kill) (MDA-MB-468): > 100 µM | GI50 (ACHN): 20.4 µM | CC50 (ACHN; [3]): > 100 µM | GI50 (OVCAR-5): 34.9 µM | CC50 (OVCAR-5; [3]): > 100 µM | GI50 (BT-549): 2.98 µM | LC50 (BT-549): 54.9 µM | GI50 (MOLT-4): 2.94 µM | CC50 (MOLT-4; [3]): > 100 µM | GI50 [2]: 2.04 µM | CC50 [2, 3]: > 100 µM
